Data set [1] can be described thus: Cytotoxicity against human HepG2.2.15 cells assessed as reduction in number of viable cells after 3 days by MTT assay. It counts as cell-based, HepG2 2.2.15. The method in brief:
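Confluent HepG2.2.15 cultures were exposed to test compounds for 3 days, with six cultures for each of two dilutions. MTT (5 g/l) was added 4 h before the end, cells were dissolved in DMSO, and OD was read at 570 nm. CC50 (50% reduction in viable cells or OD) was calculated by the Berkson logit method. Mean ± SD of three independent experiments.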
In general terms: Tetrazolium assays rely on reduction of a dye to a coloured formazan, in cell work by metabolically active cells.

The subject of data set [2] is Hepatitis B virus. Nature of the data set: Antiviral activity against Hepatitis B virus transfected in human HepG2.2.15 cells assessed as inhibition of HBsAg secretion after 6 days by ELISA. It counts as functional, organism-based. The note with it: HepG2 2.2.15, 144 h. An outline of the steps:
(§1)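 HepG2.2.15 cells in DMEM with 10% FBS at 37 °C, 5% CO2, seeded at about 5 × 10⁵/well. After 24 h, compound was added at a range of concentrations, and media were replaced every 2 days for 6 days. Media were spun at 5000 rpm for 10 min, and secreted HBsAg and HBeAg were measured by ELISA. IC50 is the mean ± SD of three independent experiments.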
In general terms: In an ELISA, binding on a coated surface is turned into a signal by an enzyme label.

For data set [3], the system named is Hepatitis B virus. Briefly: Antiviral activity against Hepatitis B virus transfected in human HepG2.2.15 cells assessed as inhibition of HBeAg secretion after 6 days by ELISA. Conditions: HepG2 2.2.15, 144 h. It counts as functional, organism-based. An outline of the steps: as §1
Data set [4] has as its system Mus musculus. Nature of the data set: Immunoregulatory activity in Hepatitis B virus infected transgenic mouse assessed as increase in CD3+ population in peripheral blood at 100 mg/kg qd for 1 month by flow cytometry (reference value: 30.1 +/-2.9%). It counts as functional. A general note: In flow cytometry, cells or beads pass a laser one at a time.
Data set [5] deals with Mus musculus. Briefly: Immunoregulatory activity in Hepatitis B virus infected transgenic mouse assessed as increase in CD8+ population in peripheral blood at 100 mg/kg qd for 1 month by flow cytometry (reference value: 14.1 +/-1.4%). It counts as functional.
Data set [6] relates to Mus musculus. Briefly: Immunoregulatory activity in Hepatitis B virus infected transgenic mouse assessed as increase in CD4+/CD8+ population in peripheral blood at 100 mg/kg qd for 1 month by flow cytometry (reference value: 0.9 +/-0.2%). It counts as functional.
Data set [7] deals with Mus musculus. Briefly: Immunoregulatory activity in Hepatitis B virus infected transgenic mouse assessed as increase in cytokine IL-2 mRNA level in liver at 100 mg/kg qd for 1 month by qPCR analysis. It counts as functional, organism-based. Further details: dose 100 mg/kg. The method in brief:
(§2)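 Liver IFN-γ and IL-2 mRNA were measured by qPCR with mouse-specific primers, normalized to GAPDH, 40 cycles, in duplicate. HBV transgenic mice (10 per group) had been dosed at 100 mg/kg once daily for one month in 0.1% DMSO, and livers were taken at day 30. Mean ± SD of 10 mice.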

For data set [8], the system named is Mus musculus. Briefly: Immunoregulatory activity in Hepatitis B virus infected transgenic mouse assessed as increase in CD4+ population in peripheral blood at 100 mg/kg qd for 1 month by flow cytometry (reference value: 13.6 +/-2.7%). It counts as functional.
In data set [9] the test system is Mus musculus. Nature of the data set: Immunoregulatory activity in Hepatitis B virus infected transgenic mouse assessed as increase in cytokine IL-2 level in serum at 100 mg/kg qd for 1 month by ELISA. Further details: dose 100 mg/kg. It counts as functional, organism-based. The method in brief:
(§3)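 Serum IFN-γ and IL-2 were measured by ELISA in HBV transgenic mice (10 per group) after 100 mg/kg once daily for one month in 0.1% DMSO, with sera collected at day 30. Mean ± SD of 10 mice.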

For data set [10], the system named is Mus musculus. Briefly: Immunoregulatory activity in Hepatitis B virus infected transgenic mouse assessed as increase in cytokine IFN gamma level in serum at 100 mg/kg qd for 1 month by ELISA. It counts as functional, organism-based. Further details: dose 100 mg/kg. An outline of the steps: as §3
Data set [11] deals with Mus musculus. Briefly: Immunoregulatory activity in Hepatitis B virus infected transgenic mouse assessed as increase in cytokine IFN gamma mRNA level in liver at 100 mg/kg qd for 1 month by qPCR analysis. It counts as functional, organism-based. Further details: dose 100 mg/kg. An outline of the steps: as §2
Data set [12] deals with Hepatitis B virus. Briefly: Antiviral activity against Hepatitis B virus infected in transgenic mouse assessed as decrease in viral DNA level in liver at 100 mg/kg qd for 1 month by qPCR analysis. It counts as functional, organism-based. On the set-up: dose 100 mg/kg. An outline of the steps:
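HBV transgenic mice, 8 weeks old, sex- and HBsAg-matched, 10 per group. Given 100 mg/kg daily for one month, solubilized with 0.1% DMSO. Livers were harvested after 30 days. HBV DNA was extracted and quantified by qPCR with a commercial HBV DNA kit, 40 cycles, normalized to GAPDH, run in duplicate. Mean ± SD of 10 mice.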

Data set [13] deals with Hepatitis B virus. Nature of the data set: Antiviral activity against Hepatitis B virus infected in transgenic mouse assessed as decrease in serum HBsAg level at 100 mg/kg qd for 1 month by ELISA. It counts as functional, organism-based. Further details: dose 100 mg/kg. The method in brief:
(§4)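 HBV transgenic mice (C57BL/6 background, 3.2 Kb HBV DNA, backcrossed to C57BL/6J), 8 weeks old, equal numbers of each sex, matched for serum HBsAg. Ten per group. Dosed 100 mg/kg once daily for one month in 0.1% DMSO. Groups included saline and 0.1% DMSO. Sera were taken at day 30, and HBsAg and HBeAg were measured by ELISA kit. Mean ± SD of 10 mice.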

For data set [14], the system named is Hepatitis B virus. Nature of the data set: Antiviral activity against Hepatitis B virus infected in transgenic mouse assessed as decrease in serum HBeAg level at 100 mg/kg qd for 1 month by ELISA. It counts as functional, organism-based. On the set-up: dose 100 mg/kg. The method in brief:
as §4

Consider six compounds from ChEMBL document CHEMBL2331251, “Synthesis and biological evaluation of nucleoside analogues than contain silatrane on the basis of the structure of acyclovir (ACV) as novel inhibitors of hepatitis B virus (HBV)” (Bioorg Med Chem Lett, 2013).

pIC50: −log10 of the molar value. Activity calls are given as the source filed them. The calls are words filed in the database; no cut-off is given here.

As for `Nc1nc2c(ncn2COCCOC(=O)CCC(=O)NCCC[Si]23OCCN(CCO2)CCO3)c(=O)[nH]1`, in data set [1], the CC50 at 72 h turned out to be 485 µM. Moreover, the results for the pIC50 in the data set on Hepatitis B virus [2] and with Hepatitis B virus [3] were 4.10 and 3.90, respectively.
`Nc1nc2c(ncn2COCCO)c(=O)[nH]1` [ACYCLOVIR]: the Activity was 31.2% in the data set with Mus musculus [4], 15.1% in the data set on Mus musculus [5], 1.2% in the data set on Mus musculus [6] and 18.7% with Mus musculus [8]. In data set [1], the CC50 at 72 h was determined as 630 µM. Moreover, the pIC50 in the data set on Hepatitis B virus [2] and with Hepatitis B virus [3] was under 3.00 each time. The outcome in the data set on Mus musculus [7], in the data set on Mus musculus [9], in the data set on Mus musculus [10] and in the data set with Mus musculus [11] was Active.
Consider `Nc1nc2c(ncn2COCCOC(=O)CCCC(=O)NCCC[Si]23OCCN(CCO2)CCO3)c(=O)[nH]1`, for which the CC50 at 72 h in [1] worked out at 570 µM. The pIC50 was 4.04 in the data set on Hepatitis B virus [2] and 3.80 in the data set on Hepatitis B virus [3].
In the case of `Nc1ccn([C@@H]2CS[C@H](CO)O2)c(=O)n1` [LAMIVUDINE], the Activity was determined as 34.1% with Mus musculus [4], 16.7% in the data set with Mus musculus [5], 1.2% in the data set with Mus musculus [6] and 19.3% in the data set with Mus musculus [8]. Also, in data set [1], the CC50 at 72 h was over 1000 µM. Moreover, the pIC50 in the data set with Hepatitis B virus [2] is 3.39; with Hepatitis B virus [3] it was under 3.00. Further, the result in the data set on Mus musculus [7], with Mus musculus [9], in the data set with Mus musculus [10] and in the data set on Mus musculus [11] was Active. In the data set on Hepatitis B virus [12], the inhibition entry was “Active”.
On to `CC1CN2CC(C)O[Si](CCCNC(=O)CCCC(=O)OCCOCn3cnc4c(=O)[nH]c(N)nc43)(OC[C@@H]2C)O1` (stereo partly specified), for which the CC50 at 72 h in [1] is 732 µM. Also, the pIC50 in the data set with Hepatitis B virus [2] is 3.85; with Hepatitis B virus [3], 3.31.
With `CC1CN2CC(C)O[Si](CCCNC(=O)CCC(=O)OCCOCn3cnc4c(=O)[nH]c(N)nc43)(O1)O[C@@H](C)C2` (stereo partly specified), the Activity with Mus musculus [4] amounted to 48.3%; with Mus musculus [5], 20.6%; in the data set with Mus musculus [6], 1.6%; with Mus musculus [8], 33%. Further, the inhibition result in the data set with Hepatitis B virus [13], in the data set with Hepatitis B virus [12] and with Hepatitis B virus [14] was “Active” each time. In data set [1], the CC50 at 72 h came to 467 µM. Besides, the pIC50 in the data set with Hepatitis B virus [2] was 4.46; with Hepatitis B virus [3] it was 4.05. For the same compound, the outcome in the data set on Mus musculus [7], with Mus musculus [9], in the data set on Mus musculus [10] and with Mus musculus [11] was Active.

Usually CC50 stands for the concentration that lowers cell viability or growth by half. A word on the pIC50: it is −log10 of the IC50, conventionally taken in molar units.
